Source: ChEMBL document CHEMBL4725272, “Studies on the stereoselective synthesis and immunosuppressive activity of dihydroartemisinin-O-glycoside derivatives” (Bioorg Med Chem Lett, 2020)

Assays:
[1] = (§1) Inhibition of human CD8+ve […] cell proliferation; type: functional, tissue-based; conditions: CD8-positive T cell
In short: (§2)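 Human T cells, proliferation inhibition measured over a dose series, run in triplicate (n=3). IC50 was taken from dose-response curves fitted by four-parameter non-linear regression.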

[2] = (§3) Inhibition of human CD4+ve Th cell proliferation; type: functional, tissue-based; in short: as §2
[3] = Inhibition of T cell (unknown origin) proliferation; type: functional, tissue-based
[4] = Inhibition of B cell (unknown origin) proliferation; type: functional, tissue-based
CD8-positive T cell = test: as §1; type: functional, tissue-based; in short: as §2
T cell = test: Immunosuppressive activity in human primary T-cells extracted form PBMC assessed as inhibition of CD3/CD28-induced IFN-gamma recovery in cell culture media at 2-32 uM incubated for 120 hrs by ELISA; type: functional, tissue-based; conditions: dose microM 2-32, time 120.0 hrs
CD4+ve Th = test: as §3; type: functional, tissue-based; in short: as §2
[5] = Immunosuppressive activity in human primary T-cells extracted from PBMC assessed as inhibition of CD3/CD28-induced IFN-gamma recovery in cell culture media incubated for 120 hrs by ELISA relative to control; type: functional
[6] = Inhibition of human T cell proliferation relative to control; type: functional

| Compound | IC50 [1] | IC50 [2] | other results |
| --- | --- | --- | --- |
| C[C@H]1[C@@H](O[C@H]2O[C@H](CO)[C@@H](O)[C@H](O)[C@@H]2O)O[C@@H]2O[C@@]3(C)CC[C@H]4[C@H](C)CC[C@@H]1[C@@]24OO3 | > 32 µM | > 32 µM |  |
| C[C@H]1[C@@H](OCCN)O[C@@H]2O[C@@]3(C)CC[C@H]4[C@H](C)CC[C@@H]1[C@@]24OO3 | 1.36 µM | 1.05 µM | IC50 [3]: 1.2 µM; IC50 [4]: 2.6 µM |
| C[C@H]1[C@@H](O[C@@H]2O[C@H](CO)[C@@H](O[C@H]3O[C@H](CO)[C@@H](O)[C@H](O)[C@H]3O)[C@H](O)[C@H]2O)O[C@@H]2O[C@@]3(C)CC[C@H]4[C@H](C)CC[C@@H]1[C@@]24OO3 | 4 µM | 9.09 µM |  |
| C[C@H]1[C@@H](O)O[C@@H]2O[C@@]3(C)CC[C@H]4[C@H](C)CC[C@@H]1[C@@]24OO3 [ARTENIMOL] | 5.53 µM | 4.03 µM |  |
| C[C@H]1[C@@H](O[C@H]2O[C@H](CO)[C@H](O)[C@H](O)[C@H]2O)O[C@@H]2O[C@@]3(C)CC[C@H]4[C@H](C)CC[C@@H]1[C@@]24OO3 | 8.63 µM | 10.4 µM |  |
| C[C@H]1[C@@H](O[C@H]2OC[C@H](O)[C@H](O)[C@H]2O)O[C@@H]2O[C@@]3(C)CC[C@H]4[C@H](C)CC[C@@H]1[C@@]24OO3 | 13 µM | 14.1 µM |  |
| C[C@H]1[C@@H](O[C@H]2OC[C@@H](O)[C@H](O)[C@H]2O)O[C@@H]2O[C@@]3(C)CC[C@H]4[C@H](C)CC[C@@H]1[C@@]24OO3 | 9.52 µM | 10.8 µM |  |
| C[C@H]1[C@@H](O[C@H]2O[C@H](CO)[C@@H](O)[C@H](O)[C@H]2O)O[C@@H]2O[C@@]3(C)CC[C@H]4[C@H](C)CC[C@@H]1[C@@]24OO3 | 19.4 µM | 17.9 µM |  |
| C[C@H]1[C@H](O[C@@H]2O[C@H](CO)[C@@H](O)[C@H](O)[C@@H]2O)O[C@@H]2O[C@@]3(C)CC[C@H]4[C@H](C)CC[C@@H]1[C@@]24OO3 | 2.65 µM | 3.49 µM | inhibition (CD8-positive T cell): Dose-dependent effect; inhibition (T cell): Dose-dependent effect; inhibition (CD4+ve Th): Dose-dependent effect; inhibition (INH) [5]: 98%; inhibition (INH) [6]: 88% |
| C[C@H]1[C@H](O[C@H]2O[C@@H](C)[C@H](O)[C@@H](O)[C@H]2O)O[C@@H]2O[C@@]3(C)CC[C@H]4[C@H](C)CC[C@@H]1[C@@]24OO3 | 3.36 µM | 3.83 µM | inhibition (CD8-positive T cell): Dose-dependent effect; inhibition (T cell): Dose-dependent effect; inhibition (CD4+ve Th): Dose-dependent effect |
